Assay results reported in PubChem BioAssay AID1885 (Broad Institute, 2009).
The whole screen tested about 300,000 compounds, of which about 4,400 (1.5%) were called active.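 The calls were made as follows: active = mean inhibition across valid replicates above about 55% (limit read from the data); inconclusive = mean below that limit but half or more replicates reach it; inactive = mean below it, under half of replicates reach it.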 The full list was thinned out, with actives kept by preference.

assay: inhibitors of intracellular T. cruzi growth, primary screen, luminescence, NIH3T3 host cells (AID 1885);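 also: signal also drops with host cell toxicity which is not excluded here; 0% = plate median of DMSO wells and 100% = zero luminescence signal; higher percent means less beta-gal luminescence so fewer parasites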; conditions: T. cruzi beta-gal in NIH3T3, luminescence, 90 h; stronger effect = higher value; concentration not given here
Method in brief: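 compound dosing = single 50 nL compound addition per well in DMSO | material = NIH/3T3 host cells with β-galactosidase reporter T. cruzi | input = 5,000 host fibroblasts per well | timing = ≥90 h infection period, 3 h prior cell attachment | read-out basis = percent inhibition of parasite-derived β-gal signal | detection = GalScreen β-gal luminescence, detergent lysis, 60 min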

Structure (SMILES)	inhibition
Oc1c(C(c2ccccn2)N2CCOCC2)ccc2cccnc12 (stereo not drawn)	10.2% (inactive)
CN(C)C(CNC(=O)c1cccc(S(=O)(=O)Nc2ccc(Br)cc2)c1)c1ccco1 (stereo not drawn)	20.3% (inactive)
CCOc1ccc(CCNC(=O)C(CC)n2nc(C)n3c(cc4sccc43)c2=O)cc1OCC (stereo not drawn)	59.3% (active)
c1ccc(-c2nnc(N3CCOCC3)c3ccccc23)cc1	-1.66% (inactive)
NC(=O)Cc1nc2scc(-c3ccc(Cl)cc3)c2c(=O)[nH]1	-9.75% (inactive)
COc1ccccc1C1=Nc2cccc3cccc(c23)N1	55% (active)
Cc1ccccc1OCC(O)CN1CCN(c2ccccn2)CC1 (stereo not drawn)	0.87% (inactive)
Cc1nc(Nc2ccc3c(c2)OCCO3)c2nnn(Cc3ccccc3Cl)c2n1	54.7% (active)
COc1ccc(C2CC(c3ccccc3)=NN2C(=O)CSc2nccc(=O)[nH]2)cc1 (stereo not drawn)	-0.127% (inactive)
CC(=O)c1ccc(S(=O)(=O)N2CCN(c3nc4c(C)c(C)ccc4cc3C#N)CC2)cc1	63.6% (active)
Clc1ccc(-c2cc(-c3ccccn3)on2)c(Cl)c1	14.9% (inactive)
COc1ccc(C(=O)COC(=O)COc2ccc(C)c(C)c2)cc1	4.19% (inactive)
CN(C)c1nc(Nc2ccc(Cl)c(Cl)c2)nc(N(C)C)n1	9.61% (inactive)
OCCNc1nc(Nc2ccc(Cl)c(Cl)c2)nc2ccccc12	64.3% (active)
CCCOc1ccc(Cn2ccnc2)cc1[N+](=O)[O-]	30.6% (inactive)
COc1ccc(CN2CCCC(N3CCc4ccccc4C3)C2)c(O)c1 (stereo not drawn)	22.8% (inactive)
CCCCn1c(N)c(N(Cc2ccccc2OC)C(=O)COc2cc(C)ccc2Cl)c(=O)[nH]c1=O	6.73% (inactive)
Cc1c(C)n(Cc2ccc(Cl)cc2)c2ccc(C(=O)NCCCN3CCOCC3)cc12	12.7% (inactive)
COc1c(C(=O)N2CCCC2)ccc2ccccc12	-11.3% (inactive)
COc1cccc(C(=O)Nc2cc3c(cc2Br)OCCCO3)c1	11.1% (inactive)

Structure (SMILES)	inhibition
O=C(O)CCn1c(O)c(C=C2N=c3ccccc3=N2)sc1=S	-24.7% (inactive)
CC(C)CCN1CCN(Cc2cn[nH]c2C2CCCCC2)CC1CCO (stereo not drawn)	24.3% (inactive)
O=C(NC(=S)N1CCCCC1c1cccnc1)c1ccccc1 (stereo not drawn)	46.1% (inactive)
COc1ccc(NC(=O)CCNC(=O)Cn2cnc3sc4c(c3c2=O)CCCC4)cc1OC	-2.4% (inactive)
O=C(Nc1ccc(Sc2ccc(Br)cc2)cc1)c1ccco1	-17.4% (inactive)
CCC(=O)Nc1ccc2nn(-c3ccc(F)cc3)nc2c1	55.3% (active)
c1ccc(Nc2nc(-c3ccncc3)cs2)nc1	64% (active)
O=C(Nc1ncc([N+](=O)[O-])s1)C1COc2ccccc2O1 (stereo not drawn)	-1.76% (inactive)
CCn1c(=N)n(CC(=O)c2cccc(OC)c2)c2ccccc21	7.38% (inactive)
O=C1c2ccccc2C(=O)N1CC1c2ccccc2CCN1S(=O)(=O)c1ccccc1 (stereo not drawn)	-2.22% (inactive)
CC(C)(C)NC(=O)Cn1cnc([N+](=O)[O-])n1	50.4% (inactive)
c1ccc(C2=Nc3cccc4cccc(c34)N2)cc1	7.49% (inactive)
O=C(Nc1ccc(N2CCCCC2)cc1)c1cc(S(=O)(=O)N2CCOCC2)ccc1F	22.8% (inactive)
CCCCNC(=O)N1CCCC(N(C)CCc2ccc(OC)c(OC)c2)C1 (stereo not drawn)	37.8% (inactive)
CCc1noc(C)c1C(=O)NNC(=O)c1ccc(F)cc1	-6.32% (inactive)
CCCNC(=O)c1c(N)n(-c2ccc(S(N)(=O)=O)cc2)c2nc3ccccc3nc12	-22.9% (inactive)
O=C1[C@H]2[C@@H](c3ccc(F)cc3)N3C(=O)N(c4ccc(C(F)(F)F)cc4)C(=O)[C@@]3(Cc3ccccc3)[C@H]2C(=O)N1C1CCCCC1	36.5% (inactive)
C1CC1Cc1noc(CN2CCN(CC3CC3)CC2)n1	1.1% (inactive)
Cc1ccc(-c2noc(CSc3nnc(-c4ccncc4)n3-c3ccc(F)cc3)n2)cc1	9.52% (inactive)
O=C(NCCCN1CCOCC1)c1ccc([N+](=O)[O-])cc1[N+](=O)[O-]	64.7% (active)

Structure (SMILES)	inhibition
O=C1CN(C(=O)c2cc(F)cc(F)c2)c2ccccc2N1	-7.57% (inactive)
Cc1ccc(NC(=O)/C(=C/c2ccc([N+](=O)[O-])cc2)NC(=O)c2ccccc2)cc1	1.7% (inactive)
Cc1ccc(N2CC(C(=O)Nc3cc(Cl)ccc3-n3cncn3)CC2=O)cc1 (stereo not drawn)	-5.75% (inactive)
CCOc1cc(NC(=O)Nc2ccccc2)c(OCC)cc1NC(=O)CC	-28.4% (inactive)
CN1CCN(/N=C/c2ccc(C#N)cc2)CC1	48.6% (inactive)
COc1ccc2nc(N3CCN(C(=O)c4ccc([N+](=O)[O-])o4)CC3)sc2c1	60.2% (active)
COc1ccc(S(=O)(=O)N2CCOC23CCN(S(=O)(=O)c2ccc([N+](=O)[O-])cc2)CC3)cc1	61.5% (active)
Cc1ccc(Cc2nnc(SCC(=O)Nc3ccccc3C)[nH]c2=O)cc1	-3.22% (inactive)
COc1ccc(C(C)NC(=O)C2CCCC2)cc1 (stereo not drawn)	-4.14% (inactive)
N#C/C(=C\c1ccccc1C(F)(F)F)C(=O)Nc1ccccc1F	-1.24% (inactive)
Cc1nn(C)c(C)c1CN(C(=O)CCc1nnc(Cc2c[nH]c3ccccc23)o1)C(C)C	9.23% (inactive)
CC(=O)NCCC(=O)Nc1cc(S(=O)(=O)N2CCOCC2)ccc1N1CCOCC1	-12% (inactive)
COc1ccccc1CN1CCCC(N2CCN(c3ccc(F)cc3)CC2)C1 (stereo not drawn)	57.3% (active)
CC(C(=O)NCC1CCCCC1)N(C)Cc1cccc(Cl)c1 (stereo not drawn)	10.6% (inactive)
Cc1ccc(C2CC(c3cccc(Br)c3)n3nc(N)nc3N2)cc1 (stereo not drawn)	14.7% (inactive)
O=C(OCCOCn1cc(Br)c(=O)[nH]c1=O)c1ccccc1	-6.18% (inactive)
CCCCn1c(N)c(N(CCOC)C(=O)c2cccc(S(=O)(=O)N(C)c3ccccc3)c2)c(=O)[nH]c1=O	2.71% (inactive)
NS(=O)(=O)c1cccc(NC(=O)CN2CCCc3ccccc32)c1	-16.2% (inactive)
